High-throughput results as filed in PubChem.
CSC inhib: cancer stem cell viability inhibitors, primary screen, luminescence. cancer stem cell-like cells viability. inhibition, % at 7.5 µM. hit rate 1.1% among 300,000; in the data active means inhibition above about 75%; tested in HMLE shEcad cells
Mdm2 MdmX PPI: inhibitors of human Mdm2-MdmX association, primary screen, cell-based, luminescence, split luciferase, SaOS-2, uHTS; SaOS-2 split-luciferase Mdm2/MdmX complementation; hit rate 3% among 330,000; Protein Mdm4 (Homo sapiens) + E3 ubiquitin-protein ligase Mdm2 (Homo sapiens), …; inhibition, % at 8 µM;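 active means inhibition of at least 50% at 8 µM in the primary screen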
Target sequence (O15151 whole entry, looked up): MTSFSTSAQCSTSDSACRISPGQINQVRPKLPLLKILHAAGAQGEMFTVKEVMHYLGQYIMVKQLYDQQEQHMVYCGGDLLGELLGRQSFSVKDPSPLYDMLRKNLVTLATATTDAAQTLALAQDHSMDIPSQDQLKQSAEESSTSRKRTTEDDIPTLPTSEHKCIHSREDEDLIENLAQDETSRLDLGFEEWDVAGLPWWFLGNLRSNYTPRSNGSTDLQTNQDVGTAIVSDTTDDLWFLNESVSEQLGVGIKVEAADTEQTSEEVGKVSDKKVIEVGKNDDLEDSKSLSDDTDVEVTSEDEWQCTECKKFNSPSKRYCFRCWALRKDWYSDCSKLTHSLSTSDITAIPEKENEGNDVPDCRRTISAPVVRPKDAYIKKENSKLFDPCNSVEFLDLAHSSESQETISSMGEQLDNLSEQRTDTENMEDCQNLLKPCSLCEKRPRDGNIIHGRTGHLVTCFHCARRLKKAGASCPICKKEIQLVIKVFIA
Target sequence (Q00987 whole entry, looked up): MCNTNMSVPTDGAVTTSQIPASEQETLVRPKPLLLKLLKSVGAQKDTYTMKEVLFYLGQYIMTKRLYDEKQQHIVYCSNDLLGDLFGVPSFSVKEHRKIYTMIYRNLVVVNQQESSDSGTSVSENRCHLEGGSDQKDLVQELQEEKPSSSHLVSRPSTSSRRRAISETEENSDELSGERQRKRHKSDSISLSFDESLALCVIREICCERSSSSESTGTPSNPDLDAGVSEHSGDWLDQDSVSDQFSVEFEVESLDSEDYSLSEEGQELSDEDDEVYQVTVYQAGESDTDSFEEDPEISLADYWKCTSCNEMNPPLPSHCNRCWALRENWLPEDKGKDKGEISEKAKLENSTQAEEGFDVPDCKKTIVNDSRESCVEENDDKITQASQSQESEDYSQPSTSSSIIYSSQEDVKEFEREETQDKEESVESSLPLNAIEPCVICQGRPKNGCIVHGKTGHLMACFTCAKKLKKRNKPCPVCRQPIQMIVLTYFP
Beta apoptosis: inhibitors of cytokine-induced beta cell apoptosis, primary screen, luminescence | protection from apoptosis, % (test concentration not listed) | hit rate 0.8% among 300,000 | INS-1E cytokine-induced death, ATP luminescence, 48 h; percent of positive-control rescue, neutral wells zero;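 active means Every replicate reaches about 75%, or at least half do and their mean reaches it too, limit read from the data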;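 further: higher means more ATP so stronger rescue from cytokine killing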
T cruzi inh: inhibitors of intracellular T. cruzi growth, primary screen, luminescence, NIH3T3 host cells; T. cruzi beta-gal in NIH3T3, 90 h; inhibition, % (test concentration not listed); hit rate 1.4% among 300,000;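 active means mean inhibition across valid replicates above about 55%, limit read from the data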;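 further: signal also drops with host cell toxicity which is not excluded here; higher percent means less beta-gal luminescence so fewer parasites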
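assay system = mouse NIH/3T3 fibroblasts infected with β-gal-expressing T. cruzi Tulahuen C4 | input = 5,000 NIH/3T3 host cells per well | buffer or medium = DMEM plus 2% FBS | timing = 3 h host attachment, then at least 90 h co-culture | measured by = GalScreen luminescence, 60 min | evaluation = luminescence reflecting intracellular parasite burden, expressed as percent inhibition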
Calb FLC: C. albicans growth inhibition with fluconazole, primary screen, CaCi-2 strain, Alamar Blue fluorescence. C. albicans CaCi-2 (fluconazole-resistant clinical isolate) + fluconazole, 48 h. growth inhibition, % (concentration not given with the values). hit rate 0.57% among 300,000;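 active means growth inhibition above about 58% in most replicates, limit read from the data, passing the limit was not always enough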;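 further: all wells also contain fluconazole at 8 µg/ml as a sub-toxic cotreatment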
NALP3 yeast inh: NALP3 inflammasome inhibitors in reconstituted yeast, primary screen, luminescence, uHTS. Yeast reconstituted NLRP3/ASC/caspase-1, beta-gal luminescence, 24 h. inhibition, % at 10 µM. hit rate 0.39% among 330,000;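 active means inhibition of 50% or more; inactive means inhibition below 50%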
Mdm2-MdmX conf: Mdm2-MdmX complex disruptors, retested hits, confirmation, luminescence, single concentration; hit rate 55% among 10,000; inhibition, % at 8 µM; shares compounds with Mdm2 MdmX PPI; Mdm2-MdmX binding, luminescent assay; in the data active means inhibition above about 40%
FLuc counter: full-length luciferase signal inhibition, confirmation, counter-screen for Mdm2/MdmX interaction inhibitor project, cell-based, single concentration, SaOS-2 | shares compounds with Mdm2 MdmX PPI | SaOS-2 full-length luciferase counterscreen, luminescence | inhibition, % at 8 µM | hit rate 77% among 6,200 | AID 504607, 2011;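 active means mean inhibition at 8 µM reaching about 37%, which flags the compound as non-specific, limit read from the data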;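 further: p53-null SaOS-2 cells with luciferase driven by a doxycycline-inducible promoter; compound on cells about two nights before reading with doxycycline added after day one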
Each line names hits and unclear results; the compound was inactive in the other large screens (follow-up assays come after a bar, where shown). Sampled rows, rich in hits. Any-hit rate of the full collection: about 5.3%.

CCn1cc2nc(SCC(=O)Nc3ccc(OC)cc3OC)n(Cc3ccc(OC)cc3)c(=O)c2n1	Mdm2 MdmX PPI 50.3 | Mdm2-MdmX conf 42.0 | FLuc counter 52.1
CCOC(=O)c1ccc2ncc(C(=O)OCC)c(Nc3ccc(N4CCOCC4)cc3)c2c1	Mdm2 MdmX PPI 68 | Mdm2-MdmX conf 55 | FLuc counter 55
COc1ccc(OC)c(N=c2oc3c(OC)cccc3cc2C(=O)NCc2ccco2)c1	none (no result: CSC inhib)
O=C(NN=C(c1ccccc1)c1ccccn1)c1ccccc1	Mdm2 MdmX PPI 91.2, Beta apoptosis 102.5 (no result: T cruzi inh, Calb FLC) | Mdm2-MdmX conf 58.0 | FLuc counter inactive
Cc1ccc(NC(=O)Cn2cnc3c(=O)n(C)c(=O)n(C)c32)c(C)c1	none (no result: CSC inhib)
O=C(COc1ccc(Br)cc1)Nc1ccc(N2CCOCC2)cc1N1CCOCC1	Mdm2 MdmX PPI 82 (no result: CSC inhib, T cruzi inh, Calb FLC) | Mdm2-MdmX conf inactive
COc1ccc2c(C)cc(SCC(=O)NC3CCCC3)nc2c1	none (no result: T cruzi inh, Calb FLC)
Cc1ccc(F)cc1NC(=O)CSc1nc(Nc2ccccc2)nc(N2CCOCC2)n1	Mdm2 MdmX PPI 74 | Mdm2-MdmX conf inactive
COc1ccc(C(O)c2nccn2Cc2ccccc2)cc1OC (centres undefined)	none
c1ccc(Oc2c3ccccc3nc3ccccc23)cc1	Mdm2 MdmX PPI 73.3 | Mdm2-MdmX conf inactive
COc1ccc(Cl)cc1NC(=S)N1CCN(c2ccccn2)CC1	none
Cc1ccc(/C=C2/Sc3ccc(C(=O)NCCN4CCOCC4)cc3NC2=O)cc1	none
Oc1ccc(/C=N/N2CCN(C3c4ccccc4-c4ccccc43)CC2)cc1O	none
CCOC(=O)c1c(NC(=S)NCc2ccccc2)sc2c1CCN(C(=O)OCC)C2	none (no result: CSC inhib, Beta apoptosis)
O=C(COc1ccccc1Br)Nc1ccccc1C(F)(F)F	Calb FLC inconclusive
Cc1cc(C(C)(C)C)cc(S(=O)(=O)NCCO)c1C	none (no result: CSC inhib)
CCC(C)NC(=S)NNC(=O)c1ccncc1 (centres undefined)	none
CCOC(=O)c1c(-c2ccc(OC)cc2)csc1NC(=O)COc1ccc2c(C)cc(=O)oc2c1	Mdm2 MdmX PPI 61 | Mdm2-MdmX conf inactive
COc1cccc(Nc2nc(-c3ccccc3O)nc3ccccc23)c1	none
COc1ccc(/C(N)=N/OC(=O)Oc2ccccc2)cc1OC	none
CCC(C)(C)NC(=O)c1cccc(NC(=O)C(C)C)c1	none
Cc1ccc(-c2c[n+](CC(=O)OCc3ccccc3)c3n2CCC3)cc1	none
O=C(N/N=C1/CC2CCC1C2)c1cc2ccccc2cc1O (centres undefined)	Mdm2 MdmX PPI 51.9 | Mdm2-MdmX conf 40.8 | FLuc counter 83.0
CCN1CCN(Cc2nc3c(c(=O)[nH]c(=O)n3C)n2Cc2ccccc2Cl)CC1	none
O=C(CCC(=O)Nc1ccc(Br)cc1)N/N=C/c1ccccc1O	Mdm2 MdmX PPI 67.3 (no result: Calb FLC) | Mdm2-MdmX conf 67.5 | FLuc counter 48.3
COc1cc(/C=N/NC(=O)[C@H](Cc2c[nH]c3ccccc23)NC(=O)OCC(C)C)cc([N+](=O)[O-])c1O	none
C=CCC[C@H](Cc1ccc(F)cc1)C(=O)OC[C@@H](Cc1c[nH]c2ccccc12)NC(=O)[C@@H](CC=C)CC(=O)N(CCO)Cc1ccccc1	CSC inhib 79.2, Mdm2 MdmX PPI 85.9 (no result: T cruzi inh, Calb FLC) | Mdm2-MdmX conf inactive
COc1cc(C(=O)Oc2c(CN3CCOCC3)cc(Cl)c3cccnc23)cc(OC)c1OC	Mdm2 MdmX PPI 65, Beta apoptosis 93, Calb FLC 94 | Mdm2-MdmX conf 46 | FLuc counter 39
Cc1nn(-c2ccc(Cl)cc2Cl)c(C)c1C(=O)O	none
CCc1ccc(Nc2ccc(C(=O)O)cc2[N+](=O)[O-])cc1	none
COc1ccccc1N1CCN(CCCNC(=O)C2CCCN(c3ncnc4c3nc3n4CCCCC3)C2)CC1 (centres undefined)	Mdm2 MdmX PPI 50.3 | Mdm2-MdmX conf inactive
O=C1NN(c2cccc(Br)c2)C(=O)/C1=C/c1ccc(-c2cc([N+](=O)[O-])ccc2O)o1	none
Cc1noc(C)c1CSc1nc2ccccc2nc1NS(=O)(=O)c1ccc(Cl)cc1	CSC inhib 82, Mdm2 MdmX PPI 63 (no result: Beta apoptosis) | Mdm2-MdmX conf inactive
FC(F)(F)c1cccc(NC(=S)NCc2ccc(Cl)cc2)c1	Mdm2 MdmX PPI 83 | Mdm2-MdmX conf inactive
CN1CCN(c2ccc(NC(=O)c3ccc(-c4ccc(Br)cc4)o3)cc2)CC1	Mdm2 MdmX PPI 77, T cruzi inh 58 | Mdm2-MdmX conf inactive | FLuc counter 81
CCCC1S/C(=N/N=C/c2ccco2)NC1=O (centres undefined)	none
O=[N+]([O-])c1ccc(Oc2cccc(F)c2)c2ccncc12	Mdm2 MdmX PPI 58 | Mdm2-MdmX conf inactive
COc1ccc(/C(N)=N/OC(=O)c2ccc(OC)c([N+](=O)[O-])c2)cc1OC	Mdm2 MdmX PPI 71.3 | Mdm2-MdmX conf inactive
Cc1ccc(-n2c(SCC(=O)O)nc3sc4c(c3c2=O)CCCC4)cc1	none
O=C(CCl)N1N=C(c2cccs2)CC1c1ccco1 (centres undefined)	Mdm2 MdmX PPI 100, T cruzi inh 83 | Mdm2-MdmX conf 99 | FLuc counter 53
Cc1cc(=O)oc2cc(OCC(=O)N/N=C/c3ccccc3O)ccc12	none (no result: CSC inhib)
CC(C)Oc1ccc(C(CCNCc2ccc(O)cc2)c2ccccc2)cc1 (centres undefined)	Mdm2 MdmX PPI 91 | Mdm2-MdmX conf 70 | FLuc counter 58
